# Source: ChEMBL document CHEMBL5705905, “Pharmacological targeting of kinases MST1 and MST2 augments tissue repair and regeneration” (Sci Transl Med, 2016)
# Calls of active or inactive are those of the source. No cut-off for these calls is given here.
# Legend:
# [1] = test system: Epidermal growth factor receptor (Homo sapiens), P00533 [UNDEFINED MUTATION]; assay: Inhibition of EGFR L747-S752del/P753S mutant (unknown origin) assessed as remaining activity at 1 uM by Kinome scan method relative to control
# [2] = molecular target: Rhodopsin kinase GRK1 (Homo sapiens) (UniProt Q15835); assay: Inhibition of GRK1 (unknown origin) assessed as remaining activity at 1 uM by Kinome scan method relative to control
# [3] = molecular target: Leucine-rich repeat serine/threonine-protein kinase 2 (Homo sapiens) (UniProt Q5S007); assay: Inhibition of LRRK2 (unknown origin) assessed as remaining activity at 1 uM by Kinome scan method relative to control
# Chain of Leucine-rich repeat serine/threonine-protein kinase 2 (Homo sapiens) (Q5S007 whole entry): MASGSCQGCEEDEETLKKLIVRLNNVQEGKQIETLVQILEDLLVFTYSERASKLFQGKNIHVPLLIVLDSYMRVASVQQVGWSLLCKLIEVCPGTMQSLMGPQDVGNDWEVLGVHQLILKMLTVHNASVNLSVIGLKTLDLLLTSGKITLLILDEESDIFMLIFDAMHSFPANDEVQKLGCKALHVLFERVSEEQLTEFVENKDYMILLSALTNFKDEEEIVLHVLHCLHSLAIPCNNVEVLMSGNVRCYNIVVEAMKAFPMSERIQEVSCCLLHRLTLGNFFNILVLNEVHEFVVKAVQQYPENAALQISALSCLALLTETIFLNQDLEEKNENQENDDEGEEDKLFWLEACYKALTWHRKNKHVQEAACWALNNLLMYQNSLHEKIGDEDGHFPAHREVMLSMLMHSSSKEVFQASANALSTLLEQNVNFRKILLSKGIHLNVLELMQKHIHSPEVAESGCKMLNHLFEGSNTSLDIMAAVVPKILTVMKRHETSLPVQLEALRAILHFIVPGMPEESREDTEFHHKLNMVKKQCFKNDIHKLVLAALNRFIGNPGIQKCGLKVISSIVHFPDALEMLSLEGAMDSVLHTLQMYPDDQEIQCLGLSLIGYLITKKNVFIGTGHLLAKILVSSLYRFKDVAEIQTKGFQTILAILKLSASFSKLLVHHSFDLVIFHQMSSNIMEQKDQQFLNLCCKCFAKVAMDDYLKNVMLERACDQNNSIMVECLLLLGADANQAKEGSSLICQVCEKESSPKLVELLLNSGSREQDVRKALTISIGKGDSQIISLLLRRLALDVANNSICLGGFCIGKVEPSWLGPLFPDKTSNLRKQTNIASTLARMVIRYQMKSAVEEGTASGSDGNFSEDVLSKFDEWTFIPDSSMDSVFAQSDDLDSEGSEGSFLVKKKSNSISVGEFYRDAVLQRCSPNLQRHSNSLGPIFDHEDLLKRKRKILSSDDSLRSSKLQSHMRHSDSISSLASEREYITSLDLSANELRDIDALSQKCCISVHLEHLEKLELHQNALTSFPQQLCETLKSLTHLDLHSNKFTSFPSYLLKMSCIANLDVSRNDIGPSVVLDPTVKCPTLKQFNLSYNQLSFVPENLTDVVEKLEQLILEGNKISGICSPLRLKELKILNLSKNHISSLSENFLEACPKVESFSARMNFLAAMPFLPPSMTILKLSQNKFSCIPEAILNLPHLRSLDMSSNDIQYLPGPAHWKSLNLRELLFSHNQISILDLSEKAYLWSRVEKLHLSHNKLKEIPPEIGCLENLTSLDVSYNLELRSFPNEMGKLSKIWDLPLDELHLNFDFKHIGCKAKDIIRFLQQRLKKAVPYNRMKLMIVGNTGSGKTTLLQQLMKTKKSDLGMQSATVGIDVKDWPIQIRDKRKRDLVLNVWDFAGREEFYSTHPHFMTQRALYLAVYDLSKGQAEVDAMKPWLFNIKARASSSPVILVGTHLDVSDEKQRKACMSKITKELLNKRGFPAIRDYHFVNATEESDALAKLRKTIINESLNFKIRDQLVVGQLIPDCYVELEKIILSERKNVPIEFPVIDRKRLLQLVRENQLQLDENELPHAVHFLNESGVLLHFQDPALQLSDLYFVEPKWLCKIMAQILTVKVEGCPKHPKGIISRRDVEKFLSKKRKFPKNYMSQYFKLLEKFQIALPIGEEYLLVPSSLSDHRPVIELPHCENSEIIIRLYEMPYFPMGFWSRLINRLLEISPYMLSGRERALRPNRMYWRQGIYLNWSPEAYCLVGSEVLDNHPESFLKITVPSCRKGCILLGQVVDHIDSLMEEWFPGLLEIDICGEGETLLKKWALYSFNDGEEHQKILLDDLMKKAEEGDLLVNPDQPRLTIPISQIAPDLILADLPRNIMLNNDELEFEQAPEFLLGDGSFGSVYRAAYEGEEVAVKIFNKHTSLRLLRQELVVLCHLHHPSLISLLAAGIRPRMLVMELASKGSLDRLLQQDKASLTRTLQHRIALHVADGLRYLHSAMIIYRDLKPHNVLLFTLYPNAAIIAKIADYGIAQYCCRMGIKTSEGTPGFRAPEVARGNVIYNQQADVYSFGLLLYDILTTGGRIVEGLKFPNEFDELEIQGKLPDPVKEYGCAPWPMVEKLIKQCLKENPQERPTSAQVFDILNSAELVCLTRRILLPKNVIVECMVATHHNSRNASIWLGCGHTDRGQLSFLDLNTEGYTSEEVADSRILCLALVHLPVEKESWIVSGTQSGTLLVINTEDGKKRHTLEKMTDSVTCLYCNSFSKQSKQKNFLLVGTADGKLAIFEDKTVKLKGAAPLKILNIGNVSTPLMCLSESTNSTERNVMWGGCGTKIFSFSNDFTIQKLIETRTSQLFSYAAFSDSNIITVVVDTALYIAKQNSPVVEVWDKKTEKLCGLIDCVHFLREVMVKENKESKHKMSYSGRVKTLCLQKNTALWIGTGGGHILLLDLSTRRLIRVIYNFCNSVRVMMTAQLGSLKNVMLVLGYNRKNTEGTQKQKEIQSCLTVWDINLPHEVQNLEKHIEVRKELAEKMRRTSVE
# [4] = molecular target: Calcium/calmodulin-dependent protein kinase type II subunit delta (Homo sapiens) (UniProt Q13557); assay: Inhibition of CAMK2D (unknown origin) assessed as remaining activity at 1 uM by Kinome scan method relative to control
# How it was run: (§1)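 Active-site-dependent competition-binding profiling (KINOMEscan) at 1 μM against a 468-kinase panel; compound supplied from a 10 mM DMSO stock. Read-out is ctrl% = (test signal − positive control signal)/(negative control signal − positive control signal) × 100. DMSO is the negative control (100%) and a control compound the positive control (0%). Lower ctrl% means tighter binding.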
# [5] = molecular target: Protein kinase C epsilon type (Homo sapiens) (UniProt Q02156); assay: Inhibition of PRKCE (unknown origin) assessed as remaining activity at 1 uM by Kinome scan method relative to control
# [6] = molecular target: Mitotic checkpoint serine/threonine-protein kinase BUB1 (Homo sapiens) (UniProt O43683); assay: Inhibition of BUB1 (unknown origin) assessed as remaining activity at 1 uM by Kinome scan method relative to control
# How it was run: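 KINOMEscan active-site-dependent competition-binding panel of 468 kinases, compound at 1 μM from a DMSO stock. Result reported as ctrl% = (test signal − positive control signal)/(negative control signal − positive control signal) × 100. The negative control is DMSO (100%) and the positive control is a control compound (0%). Lower ctrl% means tighter binding.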
# [7] = molecular target: Testis-specific serine/threonine-protein kinase 3 (Homo sapiens) (UniProt Q96PN8); assay: Inhibition of TSSK3 (unknown origin) assessed as remaining activity at 1 uM by Kinome scan method relative to control
# Chain of Testis-specific serine/threonine-protein kinase 3 (Homo sapiens) (Q96PN8 whole entry): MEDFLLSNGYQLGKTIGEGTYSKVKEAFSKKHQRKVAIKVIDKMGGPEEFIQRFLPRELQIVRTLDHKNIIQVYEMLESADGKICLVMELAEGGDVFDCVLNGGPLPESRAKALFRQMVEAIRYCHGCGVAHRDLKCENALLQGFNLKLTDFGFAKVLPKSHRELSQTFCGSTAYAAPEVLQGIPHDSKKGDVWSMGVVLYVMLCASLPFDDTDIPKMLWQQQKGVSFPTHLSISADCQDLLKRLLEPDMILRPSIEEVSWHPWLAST
# [8] = molecular target: Ephrin type-A receptor 1 (Homo sapiens) (UniProt P21709); assay: Inhibition of EPHA1 (unknown origin) assessed as remaining activity at 1 uM by Kinome scan method relative to control
# [9] = molecular target: Interferon-induced, double-stranded RNA-activated protein kinase (Homo sapiens) (UniProt P19525); assay: Inhibition of PRKR (unknown origin) assessed as remaining activity at 1 uM by Kinome scan method relative to control
# [10] = AUC (0 to infinity) in male Sprague-Dawley rat at 10 mg/kg, po measured for 24 hrs by LC-MS/MS analysis; type: ADME, organism-based; conditions: in vivo
# How it was run: (§2)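 Sprague-Dawley rats, single intravenous or oral dose. Parameters (half-life, AUC, bioavailability) reported in a supplementary table.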
# [11] = molecular target: Peripheral plasma membrane protein CASK (Homo sapiens) (UniProt O14936); assay: Inhibition of CASK (unknown origin) assessed as remaining activity at 1 uM by Kinome scan method relative to control; how it was run: as §1
# Chain of Peripheral plasma membrane protein CASK (Homo sapiens) (O14936 whole entry): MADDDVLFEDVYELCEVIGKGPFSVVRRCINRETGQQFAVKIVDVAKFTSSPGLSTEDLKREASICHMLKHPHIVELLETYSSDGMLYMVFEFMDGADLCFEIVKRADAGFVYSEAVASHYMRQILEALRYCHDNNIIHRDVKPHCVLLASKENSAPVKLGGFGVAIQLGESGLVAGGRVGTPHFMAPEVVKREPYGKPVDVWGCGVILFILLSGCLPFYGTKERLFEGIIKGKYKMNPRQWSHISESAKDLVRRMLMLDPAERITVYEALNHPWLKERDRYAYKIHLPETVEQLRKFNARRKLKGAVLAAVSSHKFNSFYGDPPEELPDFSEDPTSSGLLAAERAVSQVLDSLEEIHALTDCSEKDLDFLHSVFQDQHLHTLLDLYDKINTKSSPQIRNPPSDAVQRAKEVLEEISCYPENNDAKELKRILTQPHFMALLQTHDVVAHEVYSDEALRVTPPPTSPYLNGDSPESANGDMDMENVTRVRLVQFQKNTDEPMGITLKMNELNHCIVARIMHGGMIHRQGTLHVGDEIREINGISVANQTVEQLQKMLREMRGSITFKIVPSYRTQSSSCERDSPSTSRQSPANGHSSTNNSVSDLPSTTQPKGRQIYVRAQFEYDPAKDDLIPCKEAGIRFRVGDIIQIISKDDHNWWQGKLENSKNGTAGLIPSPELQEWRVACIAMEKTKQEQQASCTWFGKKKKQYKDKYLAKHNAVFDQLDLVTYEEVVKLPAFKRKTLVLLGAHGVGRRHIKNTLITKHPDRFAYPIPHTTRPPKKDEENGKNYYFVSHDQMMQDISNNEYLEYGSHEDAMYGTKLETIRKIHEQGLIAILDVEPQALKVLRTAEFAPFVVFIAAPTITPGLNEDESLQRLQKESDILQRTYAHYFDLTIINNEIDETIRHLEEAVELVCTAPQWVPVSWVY
# [12] = molecular target: Tyrosine-protein kinase Lyn (Homo sapiens) (UniProt P07948); assay: Inhibition of LYN (unknown origin) assessed as remaining activity at 1 uM by Kinome scan method relative to control
# [13] = molecular target: Phosphatidylinositol 4-phosphate 3-kinase C2 domain-containing subunit beta (Homo sapiens) (UniProt O00750); assay: Inhibition of PIK3C2B (unknown origin) assessed as remaining activity at 1 uM by Kinome scan method relative to control
# [14] = molecular target: Serine/threonine-protein kinase Nek9 (Homo sapiens) (UniProt Q8TD19); assay: Inhibition of NEK9 (unknown origin) assessed as remaining activity at 1 uM by Kinome scan method relative to control
# [15] = molecular target: Fibroblast growth factor receptor 1 (Homo sapiens) (UniProt P11362); assay: Inhibition of FGFR1 (unknown origin) assessed as remaining activity at 1 uM by Kinome scan method relative to control
# Chain of Fibroblast growth factor receptor 1 (Homo sapiens) (P11362 22-822 limits assumed): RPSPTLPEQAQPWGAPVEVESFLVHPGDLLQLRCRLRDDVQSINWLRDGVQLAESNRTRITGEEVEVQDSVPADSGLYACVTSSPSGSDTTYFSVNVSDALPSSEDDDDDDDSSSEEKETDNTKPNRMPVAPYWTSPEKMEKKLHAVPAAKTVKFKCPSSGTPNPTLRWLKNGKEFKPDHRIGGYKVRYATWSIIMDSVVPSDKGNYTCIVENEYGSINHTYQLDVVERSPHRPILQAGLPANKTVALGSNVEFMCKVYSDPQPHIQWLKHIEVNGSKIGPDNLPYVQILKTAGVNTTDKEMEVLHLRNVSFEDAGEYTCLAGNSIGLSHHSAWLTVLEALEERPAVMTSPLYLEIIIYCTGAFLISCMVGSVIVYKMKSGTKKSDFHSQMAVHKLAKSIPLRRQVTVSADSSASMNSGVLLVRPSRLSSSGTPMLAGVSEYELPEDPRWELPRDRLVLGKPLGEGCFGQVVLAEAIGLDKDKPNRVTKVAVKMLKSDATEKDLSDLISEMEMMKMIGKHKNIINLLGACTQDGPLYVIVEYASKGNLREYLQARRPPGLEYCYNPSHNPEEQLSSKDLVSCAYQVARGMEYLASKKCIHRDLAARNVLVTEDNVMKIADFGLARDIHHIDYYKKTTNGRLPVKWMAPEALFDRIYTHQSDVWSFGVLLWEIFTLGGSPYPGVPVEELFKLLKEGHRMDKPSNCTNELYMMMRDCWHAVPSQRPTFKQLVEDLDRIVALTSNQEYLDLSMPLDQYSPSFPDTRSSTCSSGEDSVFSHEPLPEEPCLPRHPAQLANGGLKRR
# [16] = molecular target: Platelet-derived growth factor receptor alpha (Homo sapiens) (UniProt P16234); assay: Inhibition of PDGFRalpha (unknown origin) assessed as remaining activity at 1 uM by Kinome scan method relative to control
# How it was run: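 KINOMEscan active-site competition binding assay at 1 μM against 468 kinases. Ctrl% = (test − positive control)/(negative control DMSO − positive control) × 100; lower values mean tighter binding.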
# [17] = molecular target: Serine/threonine-protein kinase TAO2 (Homo sapiens) (UniProt Q9UL54); assay: Inhibition of TAOK2 (unknown origin) assessed as remaining activity at 1 uM by Kinome scan method relative to control
# [18] = AUC (0 to t) in male Sprague-Dawley rat at 5 mg/kg, iv measured for 24 hrs by LC-MS/MS analysis; type: ADME, organism-based; conditions: in vivo; how it was run: as §2
# [19] = molecular target: cAMP-dependent protein kinase catalytic subunit beta (Homo sapiens) (UniProt P22694); assay: Inhibition of PKAC-beta (unknown origin) assessed as remaining activity at 1 uM by Kinome scan method relative to control
# [20] = molecular target: T1, Serine/threonine-protein kinase 3 (Homo sapiens, UniProt Q13188)
# T1 sequence (Q13188 whole entry): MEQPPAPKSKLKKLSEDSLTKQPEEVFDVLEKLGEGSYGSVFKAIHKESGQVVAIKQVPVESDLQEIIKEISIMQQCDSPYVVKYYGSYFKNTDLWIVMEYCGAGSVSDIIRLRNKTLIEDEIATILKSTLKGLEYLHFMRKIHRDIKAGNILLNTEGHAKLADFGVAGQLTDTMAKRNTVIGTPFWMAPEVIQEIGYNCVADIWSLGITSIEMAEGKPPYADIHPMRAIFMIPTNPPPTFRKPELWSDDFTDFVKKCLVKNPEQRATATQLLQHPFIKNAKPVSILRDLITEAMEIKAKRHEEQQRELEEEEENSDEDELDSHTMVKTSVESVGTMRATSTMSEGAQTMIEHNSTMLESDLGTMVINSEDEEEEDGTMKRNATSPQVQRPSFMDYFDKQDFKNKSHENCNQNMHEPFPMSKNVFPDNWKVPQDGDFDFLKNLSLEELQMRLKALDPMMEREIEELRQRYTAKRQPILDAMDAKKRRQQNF
# HepG2 = assay: Inhibition of Flag-tagged MST1 D109A mutant (unknown origin) in human HepG2 cells assessed as MOB1 phosphorylation level at 0.3 to 10 uM by immunoblot analysis; type: cell-based; conditions: dose 0.3-10 µM
# [21] = molecular target: Myosin light chain kinase 2, skeletal/cardiac muscle (Homo sapiens) (UniProt Q9H1R3); assay: Inhibition of MYLK2 (unknown origin) assessed as remaining activity at 1 uM by Kinome scan method relative to control
# [22] = molecular target: Calcium/calmodulin-dependent protein kinase type IV (Homo sapiens) (UniProt Q16566); assay: Inhibition of CAMK4 (unknown origin) assessed as remaining activity at 1 uM by Kinome scan method relative to control; how it was run: as §1
# Chain of Calcium/calmodulin-dependent protein kinase type IV (Homo sapiens) (Q16566 whole entry): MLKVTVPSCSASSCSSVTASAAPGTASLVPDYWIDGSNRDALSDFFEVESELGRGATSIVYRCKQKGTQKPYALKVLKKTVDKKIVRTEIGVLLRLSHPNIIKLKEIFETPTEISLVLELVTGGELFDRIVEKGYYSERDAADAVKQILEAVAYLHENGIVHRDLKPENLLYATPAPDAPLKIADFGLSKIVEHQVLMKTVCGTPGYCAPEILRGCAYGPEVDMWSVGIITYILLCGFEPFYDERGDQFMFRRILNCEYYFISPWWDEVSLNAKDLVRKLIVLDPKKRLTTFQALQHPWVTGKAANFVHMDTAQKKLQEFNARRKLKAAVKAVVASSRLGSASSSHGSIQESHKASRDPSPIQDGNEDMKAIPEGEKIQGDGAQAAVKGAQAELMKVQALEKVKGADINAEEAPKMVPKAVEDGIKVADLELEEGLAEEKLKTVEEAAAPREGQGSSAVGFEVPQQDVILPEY
smiles,measurement,setting,value
CN1C(=O)c2sccc2N(C)c2nc(Nc3ccc(S(N)(=O)=O)cc3)ncc21,Activity,[1],73%
same,Activity,[2],94%
same,Activity,[3],37%
same,Activity,[4],100%
same,Activity,[5],98%
same,Activity,[6],95%
same,Activity,[7],93%
same,Activity,[8],92%
same,Activity,[9],100%
same,AUC(0-inf),[10],1.03 µg·h/mL
same,Activity,[11],78%
same,Activity,[12],100%
same,Activity,[13],100%
same,Activity,[14],94%
same,Activity,[15],88%
same,Activity,[16],89%
same,Activity,[17],3.4%
same,AUC(0-t) at 24 h,[18],1.26 µg·h/mL
same,Activity,[19],80%
same,IC50,[20],0.0388 µM
same,inhibition,HepG2,Active
same,Activity,[21],92%
same,Activity,[22],100%
